Test results reported in paper PMC6177519 (Clinical and Experimental Gastroenterology, 2018).
“And” between values parts separate entries of the source, which are not always exact repeats. Identical values can stand only once. Like-named read-outs stand apart in the source and are kept apart here.

Experiments:
Safety evaluation = type: in vivo, healthy adults; conditions: for Participants with any TEAEs: 60 mg
Method in brief: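 3-period crossover; single 60 mg test compound, fasted ≥10 h pre and 4 h post, as granules in 20 mL water via 16 French NG tube or oral syringe, or intact capsule with 240 mL water; ≥5-day washout. TEAE: onset/worsening from first dose to 30 days after last; MedDRA 15.0; phone follow-up 5–10 days post final dose; all dosed subjects.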

[1] = dual delayed-release formulation; cited from earlier work
[2] = human, plasma, 60 mg

Cc1c(OCC(F)(F)F)ccnc1C[S@@+]([O-])c1nc2ccccc2[nH]1 [Dexlansoprazole, dexlansoprazole]
Tolerability (Safety evaluation; 60 mg capsule, single doses, all administration routes): well tolerated
Participants with any TEAEs (Safety evaluation; oral intact capsule, N=52): 12 (23.1%) n (%) and 12 (23.1) n (%)
Participants with any TEAEs (Safety evaluation; oral syringe administration, N=60): 10 (16.7%) n (%) and 10 (16.7) n (%)
Time of first release of dexlansoprazole after dosing [1]: 1 to 2 h
Time of second release of dexlansoprazole after dosing [1]: 4 to 5 h
Tmax ([2]; oral): ~5 h
Tmax ([2]; po): ~5.5 h
